Results: ChEMBL document CHEMBL4376812 (J Med Chem, 2019)
The source made the active and inactive calls. The rule behind the calls is not given here.

How the values were obtained:
[1] = target: Non-receptor tyrosine-protein kinase TYK2 (Homo sapiens, UniProt P29597); experiment: Inhibition of TYK2 in human whole blood assessed as decrease in IFNalpha-induced STAT5 phosphorylation preincubated for 1 hr followed by stimulation with IFN-alpha for 15 mins by fluorescence analysis; type: tissue-based
Non-receptor tyrosine-protein kinase TYK2 (Homo sapiens, UniProt P29597), sequence (P29597 whole entry): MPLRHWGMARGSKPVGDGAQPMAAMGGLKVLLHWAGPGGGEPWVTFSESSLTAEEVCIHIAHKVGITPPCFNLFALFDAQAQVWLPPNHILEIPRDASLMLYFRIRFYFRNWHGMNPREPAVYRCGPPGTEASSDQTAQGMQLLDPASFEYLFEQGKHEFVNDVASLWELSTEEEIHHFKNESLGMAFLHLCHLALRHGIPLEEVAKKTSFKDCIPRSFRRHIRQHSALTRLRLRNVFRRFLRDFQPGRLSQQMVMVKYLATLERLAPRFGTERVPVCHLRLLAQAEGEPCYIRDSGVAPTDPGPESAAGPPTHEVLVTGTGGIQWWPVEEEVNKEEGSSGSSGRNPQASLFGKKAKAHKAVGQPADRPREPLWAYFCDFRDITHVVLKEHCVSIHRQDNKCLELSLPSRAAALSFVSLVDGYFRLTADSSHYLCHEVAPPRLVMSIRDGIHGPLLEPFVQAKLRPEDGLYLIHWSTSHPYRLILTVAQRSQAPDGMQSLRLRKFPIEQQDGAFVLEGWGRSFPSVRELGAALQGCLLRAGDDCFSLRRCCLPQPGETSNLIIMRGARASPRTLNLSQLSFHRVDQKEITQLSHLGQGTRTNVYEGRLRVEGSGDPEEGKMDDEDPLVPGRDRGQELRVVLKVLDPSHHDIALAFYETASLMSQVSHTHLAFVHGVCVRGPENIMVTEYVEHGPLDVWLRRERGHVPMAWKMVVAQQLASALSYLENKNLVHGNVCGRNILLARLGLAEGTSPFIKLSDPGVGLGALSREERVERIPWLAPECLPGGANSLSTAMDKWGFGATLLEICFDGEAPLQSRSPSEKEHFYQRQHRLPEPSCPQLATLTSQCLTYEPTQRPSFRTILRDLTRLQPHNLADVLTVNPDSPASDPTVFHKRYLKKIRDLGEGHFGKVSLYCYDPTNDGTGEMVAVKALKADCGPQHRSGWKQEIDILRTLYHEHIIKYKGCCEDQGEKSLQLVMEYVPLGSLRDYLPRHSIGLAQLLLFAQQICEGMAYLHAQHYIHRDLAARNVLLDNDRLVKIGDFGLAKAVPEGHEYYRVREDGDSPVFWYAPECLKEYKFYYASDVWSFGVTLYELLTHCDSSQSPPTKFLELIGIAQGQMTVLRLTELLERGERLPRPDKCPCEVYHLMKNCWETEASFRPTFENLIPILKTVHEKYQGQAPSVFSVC
Summary of the method: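 Human whole blood stimulated with IFNα; STAT5 phosphorylation was read in cells by staining and flow cytometry. IC50 from dose–response; mean of at least three experiments.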

JAK1/TYK2 = JAK1/TYK2 (Homo sapiens, UniProt P23458+P29597); experiment: Inhibition of JAK1/TYK2 in human Kit225 T cells assessed as inhibition of STAT phosphorylation by luciferase reporter assay; type: cell-based
JAK1/TYK2, sequence (P23458 whole entry): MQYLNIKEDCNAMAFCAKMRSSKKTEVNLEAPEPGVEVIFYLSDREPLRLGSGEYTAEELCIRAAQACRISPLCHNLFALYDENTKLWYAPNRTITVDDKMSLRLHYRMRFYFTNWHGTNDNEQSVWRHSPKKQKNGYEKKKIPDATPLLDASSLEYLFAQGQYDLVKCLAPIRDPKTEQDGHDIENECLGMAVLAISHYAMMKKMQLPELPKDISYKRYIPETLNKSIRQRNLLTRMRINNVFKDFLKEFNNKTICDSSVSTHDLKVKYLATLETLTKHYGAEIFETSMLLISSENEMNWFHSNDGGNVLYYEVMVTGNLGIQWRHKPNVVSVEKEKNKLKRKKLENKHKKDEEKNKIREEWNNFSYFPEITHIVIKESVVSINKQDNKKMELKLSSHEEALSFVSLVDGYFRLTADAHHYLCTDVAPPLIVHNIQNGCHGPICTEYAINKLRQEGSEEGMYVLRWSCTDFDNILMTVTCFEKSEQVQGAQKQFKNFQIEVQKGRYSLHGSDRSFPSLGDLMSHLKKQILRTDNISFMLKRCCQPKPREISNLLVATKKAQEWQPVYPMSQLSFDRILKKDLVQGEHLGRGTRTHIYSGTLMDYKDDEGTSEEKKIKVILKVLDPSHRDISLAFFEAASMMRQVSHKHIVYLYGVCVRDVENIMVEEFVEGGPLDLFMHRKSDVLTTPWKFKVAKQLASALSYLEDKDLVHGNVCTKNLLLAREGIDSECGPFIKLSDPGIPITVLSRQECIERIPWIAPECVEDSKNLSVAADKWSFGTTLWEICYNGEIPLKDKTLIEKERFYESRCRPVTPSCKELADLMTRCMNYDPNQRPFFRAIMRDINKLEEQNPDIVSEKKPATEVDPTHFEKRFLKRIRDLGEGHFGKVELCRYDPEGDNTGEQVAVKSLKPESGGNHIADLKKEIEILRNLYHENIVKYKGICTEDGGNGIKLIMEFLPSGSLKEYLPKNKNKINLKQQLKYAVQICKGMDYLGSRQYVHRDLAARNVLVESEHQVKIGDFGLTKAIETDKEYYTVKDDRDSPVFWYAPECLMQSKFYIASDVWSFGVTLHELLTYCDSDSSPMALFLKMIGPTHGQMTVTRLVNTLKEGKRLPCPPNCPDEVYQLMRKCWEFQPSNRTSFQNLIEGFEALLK
JAK1/TYK2, sequence (P29597 whole entry): as the sequence (P29597 whole entry) above
Summary of the method: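 T-cells carrying a stably integrated STAT-dependent luciferase reporter were stimulated with IFNα or IL-23 to measure TYK2/JAK1-dependent signalling. Dose–response curves gave IC50.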

[2] = Metabolic stability in mouse liver microsomes assessed as compound remaining incubated for 10 mins; type: ADME, Microsome; settings: read-out: Stability
Summary of the method: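 Mouse liver microsomal stability, reported as percent of parent remaining after a 10 min incubation. Values are means of at least three experiments unless otherwise noted.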

[3] = target: Non-receptor tyrosine-protein kinase TYK2 (Mus musculus, UniProt Q9R117); experiment: Inhibition of TYK2 in mouse whole blood assessed as decrease in IFNalpha-induced STAT1 phosphorylation preincubated for 1 hr followed by stimulation with IFN-alpha for 15 mins by fluorescence analysis; type: tissue-based
Non-receptor tyrosine-protein kinase TYK2 (Mus musculus, UniProt Q9R117), sequence (Q9R117 whole entry): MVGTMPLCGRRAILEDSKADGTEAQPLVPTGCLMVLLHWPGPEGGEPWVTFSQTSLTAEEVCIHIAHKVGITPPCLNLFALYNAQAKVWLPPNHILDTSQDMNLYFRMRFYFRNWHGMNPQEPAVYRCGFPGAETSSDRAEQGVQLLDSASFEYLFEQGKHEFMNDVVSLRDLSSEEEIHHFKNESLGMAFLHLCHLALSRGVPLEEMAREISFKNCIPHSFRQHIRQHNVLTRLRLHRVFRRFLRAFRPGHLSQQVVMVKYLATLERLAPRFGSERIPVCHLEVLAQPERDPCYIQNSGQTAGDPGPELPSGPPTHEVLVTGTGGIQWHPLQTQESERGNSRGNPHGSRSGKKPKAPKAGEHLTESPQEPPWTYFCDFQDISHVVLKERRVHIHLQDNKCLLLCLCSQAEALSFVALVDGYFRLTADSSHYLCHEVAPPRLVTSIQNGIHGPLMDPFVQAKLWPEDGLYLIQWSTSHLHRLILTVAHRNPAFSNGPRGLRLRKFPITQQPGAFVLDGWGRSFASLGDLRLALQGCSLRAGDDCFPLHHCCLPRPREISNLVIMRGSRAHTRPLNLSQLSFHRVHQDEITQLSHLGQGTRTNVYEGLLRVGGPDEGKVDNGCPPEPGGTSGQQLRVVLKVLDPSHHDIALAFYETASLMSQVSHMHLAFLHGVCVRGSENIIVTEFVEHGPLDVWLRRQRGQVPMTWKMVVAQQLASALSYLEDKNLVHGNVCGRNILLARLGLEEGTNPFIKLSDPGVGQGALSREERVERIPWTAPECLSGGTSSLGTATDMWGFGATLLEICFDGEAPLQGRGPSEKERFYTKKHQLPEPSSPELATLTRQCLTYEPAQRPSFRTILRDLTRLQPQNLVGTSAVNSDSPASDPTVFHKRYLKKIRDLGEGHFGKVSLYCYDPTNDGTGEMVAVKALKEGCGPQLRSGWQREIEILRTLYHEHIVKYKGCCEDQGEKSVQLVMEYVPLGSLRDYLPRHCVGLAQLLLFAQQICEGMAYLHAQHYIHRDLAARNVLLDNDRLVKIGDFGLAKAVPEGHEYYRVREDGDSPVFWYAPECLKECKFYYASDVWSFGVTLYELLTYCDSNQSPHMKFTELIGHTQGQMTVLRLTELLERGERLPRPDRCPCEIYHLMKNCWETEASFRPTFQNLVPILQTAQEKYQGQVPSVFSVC
Summary of the method: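 Mouse whole blood stimulated with IFNα; STAT1 phosphorylation was measured by cellular staining and flow cytometry. Read as IC50.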

[4] = Permeability coefficient, Kp across apical to basolateral side in human Caco2 cells; type: ADME, cell-based; settings: Caco-2, read-out: permeability
Summary of the method: (§1)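 Caco-2 monolayer permeability measured in both directions, apical-to-basal and basal-to-apical, reported as Pc in nm/s. An efflux ratio was calculated from the two directions.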

[5] = Metabolic stability in mouse liver microsomes assessed as half life; type: ADME, Microsome
Summary of the method: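 Liver microsomes from human, rat, mouse, dog, cynomolgus monkey and rabbit were incubated with compound. Stability is reported as half-life (T1/2, min). Values are means of at least three separate experiments.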

[6] = Permeability coefficient, Kp across basolateral to apical side in human Caco2 cells; type: ADME, cell-based; settings: Caco-2, read-out: permeability; summary of the method: as §1
[7] = target: Voltage-gated inwardly rectifying potassium channel KCNH2 (Homo sapiens, UniProt Q12809); experiment: Inhibition of human ERG by in vitro ion channel flux assay
Voltage-gated inwardly rectifying potassium channel KCNH2, sequence (Q12809 whole entry): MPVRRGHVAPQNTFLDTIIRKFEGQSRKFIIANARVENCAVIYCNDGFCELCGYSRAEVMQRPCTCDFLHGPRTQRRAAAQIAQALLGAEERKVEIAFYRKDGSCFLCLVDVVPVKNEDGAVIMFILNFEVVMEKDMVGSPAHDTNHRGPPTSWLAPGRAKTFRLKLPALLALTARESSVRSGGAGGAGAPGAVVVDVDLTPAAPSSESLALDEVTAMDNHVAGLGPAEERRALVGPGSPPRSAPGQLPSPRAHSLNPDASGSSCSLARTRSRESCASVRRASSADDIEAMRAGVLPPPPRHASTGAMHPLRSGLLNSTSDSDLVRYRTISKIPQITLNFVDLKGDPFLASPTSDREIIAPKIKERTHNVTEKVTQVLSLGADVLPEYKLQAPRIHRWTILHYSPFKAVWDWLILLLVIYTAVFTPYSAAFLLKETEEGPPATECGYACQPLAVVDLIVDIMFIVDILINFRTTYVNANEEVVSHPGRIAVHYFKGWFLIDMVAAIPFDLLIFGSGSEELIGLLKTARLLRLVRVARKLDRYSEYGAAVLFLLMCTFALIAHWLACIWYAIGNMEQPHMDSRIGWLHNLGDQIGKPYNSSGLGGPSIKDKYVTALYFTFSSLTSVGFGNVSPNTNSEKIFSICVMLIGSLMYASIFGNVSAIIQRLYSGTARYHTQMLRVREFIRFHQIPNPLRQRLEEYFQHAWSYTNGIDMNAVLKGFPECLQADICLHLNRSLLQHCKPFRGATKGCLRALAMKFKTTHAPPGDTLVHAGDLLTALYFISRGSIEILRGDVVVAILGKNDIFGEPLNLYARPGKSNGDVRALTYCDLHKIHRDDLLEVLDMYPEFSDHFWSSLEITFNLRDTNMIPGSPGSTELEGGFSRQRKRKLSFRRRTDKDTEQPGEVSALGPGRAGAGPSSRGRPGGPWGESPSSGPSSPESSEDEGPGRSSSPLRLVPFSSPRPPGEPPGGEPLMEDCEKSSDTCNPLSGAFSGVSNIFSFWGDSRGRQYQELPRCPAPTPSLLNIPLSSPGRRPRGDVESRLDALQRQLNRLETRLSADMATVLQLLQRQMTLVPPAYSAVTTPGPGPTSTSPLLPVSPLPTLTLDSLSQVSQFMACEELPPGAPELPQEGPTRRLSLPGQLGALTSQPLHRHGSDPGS

Mus musculus [8] = experiment: Protection against IL23-induced acanthosis C57BL/6 mouse assessed as reduction in ear swelling at 15 mg/kg, po via gavage bid for 9 days with first dose given prior to first IL23 challenge and twice a day thereafter by caliper method; type: functional, organism-based; settings: tested as the 2H-labelled form
Mus musculus [9] = experiment: Protection against IL23-induced acanthosis C57BL/6 mouse assessed as reduction in ear swelling at 30 mg/kg, po via gavage bid for 9 days with first dose given prior to first IL23 challenge and twice a day thereafter by caliper method; type: functional, organism-based; settings: tested as the 2H-labelled form
Mus musculus [10] = experiment: Protection against IL23-induced acanthosis C57BL/6 mouse assessed as inhibition of inflammatory cellular infiltration compound dosed orally via gavage bid for 9 days with first dose given prior to first IL23 challenge and twice a day thereafter by H and E staining based analysis; type: functional, organism-based; settings: tested as the 2H-labelled form
Summary of the method: (§2)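 IL-23 was injected intradermally into mouse ears repeatedly to drive acanthosis. Test agent was given orally twice daily for 9 days at 7.5, 15 or 30 mg/kg in EtOH:TPGS:PEG300 (5:5:90), with an anti-IL-23 adnectin as positive control. Epidermal hyperplasia and cellular infiltration were scored histologically. Eight mice per group; means ± SEM; one-way ANOVA.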

Mus musculus [11] = experiment: Protection against IL23-induced acanthosis C57BL/6 mouse assessed as inhibition in IL-17A mRNA expression in ear skin compound dosed orally via gavage bid for 9 days with first dose given prior to first IL23 challenge and twice a day thereafter by qRT-PCR analysis; type: functional, organism-based; settings: tested as the 2H-labelled form
Summary of the method: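 Mice given repeated intradermal IL-23 injections into the ears to induce acanthosis. Oral dosing twice daily for 9 days at 7.5, 15 or 30 mg/kg in 5:5:90 EtOH:TPGS:PEG300 vehicle; anti-IL-23 adnectin served as positive control. Skin biopsies analysed by quantitative PCR for IL-17A expression. Eight mice per group; means ± SEM; one-way ANOVA.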

Mus musculus [12] = experiment: Protection against IL23-induced acanthosis C57BL/6 mouse assessed as inhibition of inflammatory cellular infiltration at 30 mg/kg, po via gavage bid for 9 days with first dose given prior to first IL23 challenge and twice a day thereafter by H and E staining based analysis; type: functional, organism-based; settings: tested as the 2H-labelled form; summary of the method: as §2
Mus musculus [13] = experiment: Protection against IL23-induced acanthosis in C57BL/6 mouse assessed as reduction in ear swelling compound dosed orally via gavage bid for 9 days with first dose given prior to first IL23 challenge and twice a day thereafter by caliper method; type: functional, organism-based; settings: tested as the 2H-labelled form
Mus musculus [14] = experiment: Protection against IL23-induced acanthosis C57BL/6 mouse assessed as inhibition in IL-23 mRNA expression in ear skin compound dosed orally via gavage bid for 9 days with first dose given prior to first IL23 challenge and twice a day thereafter by qRT-PCR analysis; type: functional, organism-based; settings: tested as the 2H-labelled form
Summary of the method: (§3)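 IL-23 was injected intradermally and repeatedly into mouse ears to induce psoriasis-like acanthosis. Compound was given orally twice daily for 9 days in EtOH:TPGS:PEG300 (5:5:90), at 7.5, 15 and 30 mg/kg. Skin biopsies were analysed for cytokine transcripts (IL-17A, IL-21, IL-12/IL-23 subunits) by quantitative PCR. Eight mice per group.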

Mus musculus [15] = experiment: Protection against IL23-induced acanthosis C57BL/6 mouse assessed as inhibition in epidermal hyperplasia compound dosed orally via gavage bid for 9 days with first dose given prior to first IL23 challenge and twice a day thereafter by H and E staining based analysis; type: functional, organism-based; settings: tested as the 2H-labelled form
Summary of the method: (§4)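 IL-23 was injected intradermally and repeatedly into mouse ears. Compound was dosed orally twice daily for 9 days in EtOH:TPGS:PEG300 (5:5:90), at 7.5, 15 or 30 mg/kg. Histological scoring covered epidermal hyperplasia and inflammatory infiltration. Eight mice per group; means ± SEM; one-way ANOVA.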

Mus musculus [16] = experiment: Protection against IL23-induced acanthosis C57BL/6 mouse assessed as inhibition in IL-21 mRNA expression in ear skin compound dosed orally via gavage bid for 9 days with first dose given prior to first IL23 challenge and twice a day thereafter by qRT-PCR analysis; type: functional, organism-based; settings: tested as the 2H-labelled form; summary of the method: as §3
Mus musculus [17] = experiment: Protection against IL23-induced acanthosis C57BL/6 mouse assessed as inhibition in IL-12 mRNA expression in ear skin compound dosed orally via gavage bid for 9 days with first dose given prior to first IL23 challenge and twice a day thereafter by qRT-PCR analysis; type: functional, organism-based; settings: tested as the 2H-labelled form; summary of the method: as §3
Mus musculus [18] = experiment: Protection against IL23-induced acanthosis C57BL/6 mouse assessed as inhibition in epidermal hyperplasia at 30 mg/kg, po via gavage bid for 9 days with first dose given prior to first IL23 challenge and twice a day thereafter by H and E staining based analysis; type: functional, organism-based; settings: tested as the 2H-labelled form; summary of the method: as §4
Homo sapiens [19] = organism: Homo sapiens; experiment: Selectivity ratio of IC50 for JAK1/JAK3 in human PBMC assessed as decrease in IL2-induced STAT5 phosphorylation in CD3+ T cells to IC50 for TYK2 JH2 domain in human PBMC assessed as decrease in IFNalpha-induced STAT5 phosphorylation; type: cell-based; settings: tested as the 2H-labelled form
Summary of the method: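 Human PBMC were stimulated with IL-2 (JAK1/JAK3) or IFNα (TYK2), and STAT5 phosphorylation in CD3⁺ T-cells was the end point. The ratio is IL-2 IC50 over IFNα IC50, with means from at least three separate experiments.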

Homo sapiens [20] = organism: Homo sapiens; experiment: Selectivity ratio of IC50 for c-kit (unknown origin) to IC50 for His-tagged recombinant human TYK2 pseudokinase JH2 domain (575-869 residues) incubated for 1 hr by HTRF assay; settings: tested as the 2H-labelled form
Homo sapiens [21] = organism: Homo sapiens; experiment: Selectivity ratio of IC50 for JAK2 in GM-CSF-stimulated human TF-1 cells to IC50 for TYK2 JH2 domain in human PBMC assessed as decrease in IFNalpha-induced STAT5 phosphorylation; settings: tested as the 2H-labelled form

IC50 [1] [nM]	IC50 (JAK1/TYK2) [nM]	remaining at 10 min [2] [%]	IC50 [3] [nM]	SMILES	also measured
300	70	15	–	CNC(=O)c1cnc(Nc2cc(C)c(F)cn2)cc1Nc1cccc(-c2ccnn2C)c1OC	–
15	6	85	260	CNC(=O)c1cnc(Nc2ccc(C#N)cn2)cc1Nc1cccc(-c2ncn(C)n2)c1OC	Papp A→B [4]: 1.8 ×10⁻⁶ cm/s
12	4	80	130	CNC(=O)c1cnc(Nc2cc(C)c(F)cn2)cc1Nc1cccc(-c2ncn(C)n2)c1OC	–
160	51	–	–	CNC(=O)c1cnc(Nc2cc(C)c(F)cn2)cc1Nc1cccc(C(=O)NCCN2CCOCC2)c1OC	–
390	930	–	–	CNC(=O)c1cnc(Nc2ccc(F)cn2)cc1Nc1ccc(C(N)=O)cc1OC	–
19	12	73	730	CNC(=O)c1cnc(Nc2cc(C)nc(C)n2)cc1Nc1cccc(-c2ncn(C)n2)c1OC	Papp A→B [4]: < 1.5 ×10⁻⁶ cm/s
13	8	89	100	[2H]C([2H])([2H])NC(=O)c1cnc(NC(=O)C2CC2)cc1Nc1cccc(-c2ncn(C)n2)c1OC	Papp A→B [4]: < 1.5 ×10⁻⁶ cm/s; half-life [5]: > 2 h
> 10000	7500	–	–	CNC(=O)c1cccc(Nc2cc(Nc3ccc(F)cn3)ncc2C(=O)NC)c1	–
62	30	–	–	CNC(=O)c1cnc(Nc2cc(C)c(F)cn2)cc1Nc1cccc(C(N)=O)c1OC	Papp A→B [4]: < 1.5 ×10⁻⁶ cm/s; Papp B→A [6]: 26 ×10⁻⁶ cm/s
150	16	29	–	CNC(=O)c1cnc(Nc2cc(C)c(F)cn2)cc1Nc1cccc(-c2nncn2C)c1OC	–
79	9	66	430	CNC(=O)c1cnc(Nc2cc(C)c(F)cn2)cc1Nc1cccc(-c2ccn(C)n2)c1OC	–
120	63	–	–	CNC(=O)c1cnc(Nc2ccc(F)cn2)cc1Nc1cccc(C(N)=O)c1OC	–
> 10000	> 10000	–	–	CNC(=O)c1cnc(Nc2ccc(F)cn2)cc1Nc1cccc(C(=O)O)c1OC	Papp A→B [4]: < 1.5 ×10⁻⁶ cm/s
100	12	70	570	CNC(=O)c1cnc(Nc2cc(C)c(F)cn2)cc1Nc1cccc(-c2nnc(C)o2)c1OC	–
69	12	78	700	CNC(=O)c1cnc(Nc2ccc(C(F)(F)F)cn2)cc1Nc1cccc(-c2ncn(C)n2)c1OC	Papp A→B [4]: 1.6 ×10⁻⁶ cm/s; IC50 [7]: 16000 nM
750	130	–	–	CNC(=O)c1cnc(Nc2cc(C)c(F)cn2)cc1Nc1cccc(C(=O)N(C)C)c1OC	–

IC50 [1] [nM]	IC50 (JAK1/TYK2) [nM]	remaining at 10 min [2] [%]	IC50 [3] [nM]	SMILES	also measured
–	–	–	–	CNC(=O)c1nnc(NC(=O)C2CC2)cc1Nc1cccc(-c2ncn(C)n2)c1OC	Activity (Mus musculus [8]): Active; Activity (Mus musculus [9]): Active; Activity (Mus musculus [10]): Dose-dependent effect; Activity (Mus musculus [11]): Dose-dependent effect; Activity (Mus musculus [12]): Active; Activity (Mus musculus [13]): Dose-dependent effect; Activity (Mus musculus [14]): Dose-dependent effect; Activity (Mus musculus [15]): Dose-dependent effect; Activity (Mus musculus [16]): Dose-dependent effect; Activity (Mus musculus [17]): Dose-dependent effect; Activity (Mus musculus [18]): Active
520	490	–	–	CNC(=O)c1ccc(Nc2cc(Nc3ccc(F)cn3)ncc2C(=O)NC)c(OC)c1	Papp A→B [4]: < 1.5 ×10⁻⁶ cm/s
23	8	51	310	CNC(=O)c1cnc(Nc2cc(C)c(F)cn2)cc1Nc1cccc(-c2nc[nH]n2)c1OC	–
16	14	93	330	CNC(=O)c1cnc(NC(=O)C2CC2)cc1Nc1cccc(-c2ncn(C)n2)c1OC	Papp A→B [4]: 2.3 ×10⁻⁶ cm/s
570	34	–	–	CNC(=O)c1cnc(Nc2ccc(F)cn2)cc1Nc1cccc(C#N)c1OC	–
180	22	–	–	CNC(=O)c1cnc(Nc2cc(C)c(F)cn2)cc1Nc1cccc(C(=O)NCc2ccccn2)c1OC	–
230	78	–	–	CNC(=O)c1cnc(Nc2ccc(F)cn2)cc1Nc1cccc(C(=O)NC)c1OC	Papp A→B [4]: 5 ×10⁻⁶ cm/s
> 10000	–	–	–	[2H]C([2H])([2H])NC(=O)c1nnc(NC(=O)C2CC2)cc1Nc1cccc(-c2ncn(C)n2)c1	–
170	15	46	522	CNC(=O)c1cnc(Nc2cc(C)c(F)cn2)cc1Nc1cccc(-c2nnco2)c1OC	–
140	47	–	–	CNC(=O)c1cnc(Nc2cc(C)c(F)cn2)cc1Nc1cccc(C(=O)NC)c1OC	–
870	64	–	–	CNC(=O)c1cnc(Nc2cc(C)c(F)cn2)cc1Nc1cccc(C(=O)NCC2CC2)c1OC	–
–	–	–	–	CNC(=O)c1nnc(Nc2ccccn2)cc1Nc1ccccc1S(C)(=O)=O	Ratio IC50 (Homo sapiens [19]): 210; Ratio IC50 (Homo sapiens [20]): 690; Ratio IC50 (Homo sapiens [21]): 270
270	220	–	–	CNC(=O)c1cnc(Nc2cc(C)c(F)cn2)cc1Nc1cccc(C(=O)NCCO)c1OC	–
87	15	9	380	CNC(=O)c1cnc(Nc2cc(C)c(F)cn2)cc1Nc1cccc(-c2ncnn2C)c1OC	–
280	28	–	–	CCNC(=O)c1cccc(Nc2cc(Nc3cc(C)c(F)cn3)ncc2C(=O)NC)c1OC	–
40	7	63	320	CNC(=O)c1cnc(Nc2cc(C)c(F)cn2)cc1Nc1cccc(-c2n[nH]c(C)n2)c1OC	–
